Measurements from ChEMBL document CHEMBL4024709, “Synthesis and biological evaluation of hypoxia-activated prodrugs of SN-38” (Eur J Med Chem, 2017).

How the values were obtained:
NCI-H460 [1] = experiment: Selectivity ratio of IC50 for human NCI-H460 cells under normoxic condition to IC50 for human NCI-H460 cells under hypoxic condition
[2] = Stability of the compound in mouse liver microsomes assessed as compound remaining at 5 uM after 6 hrs in presence of NADPH by HPLC method; type: ADME, microsome; conditions: read-out: Stability
Summary of the method: (§1)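 Final mix: 5 µM compound, mouse liver microsomes 1 mg/mL, 5 mM MgCl2, ±1 mM NADPH, in 10 mM PBS pH 7.4 at 37 °C. Preincubated, then started by adding microsomes. Samples at 0–6 h quenched with cold methanol and centrifuged. Supernatant run on C18 HPLC (5–95% CH3CN/0.1% TFA, 373 nm); percent remaining at 6 h.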

[3] = Stability of the compound in mouse liver microsomes assessed as compound remaining at 5 uM after 6 hrs in absence of NADPH by HPLC method; type: ADME, microsome; conditions: read-out: Stability; summary of the method: as §1
HT-29 [4] = experiment: Selectivity ratio of IC50 for human HT-29 cells under normoxic condition to IC50 for human HT-29 cells under hypoxic condition
HT-29 [5] = experiment: Cytotoxicity against human HT-29 cells pretreated for 24 hrs under normoxic condition followed by compound washout measured after 72 hrs by MTT assay; type: cell-based
Summary of the method: (§2)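 HT29 in McCoy's 5A, H460 in RPMI 1640, each with 10% FBS and 1% pen-strep, 37 °C, 5% CO2. Seeded and grown 24 h, then exposed for 24 h to serial dilutions (DMSO ≤0.1% final) in hypoxia (94% N2/5% CO2/1% O2 chamber) or air.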

NCI-H460 [6] = experiment: Cytotoxicity against human NCI-H460 cells pretreated for 24 hrs under hypoxic condition followed by compound washout measured after 72 hrs by MTT assay; type: functional, cell-based; summary of the method: as §2
[7] = Stability of the compound in phosphate buffered saline assessed as compound remaining at 5 uM after 48 hrs by HPLC method; type: physicochemical; conditions: read-out: Stability
Summary of the method: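 Compound held in 10 mM PBS pH 7.4 at 37 °C for 48 h; percent remaining measured.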

HT-29 [8] = experiment: Cytotoxicity against human HT-29 cells pretreated for 24 hrs under hypoxic condition followed by compound washout measured after 72 hrs by MTT assay; type: functional, cell-based; summary of the method: as §2
NCI-H460 [9] = experiment: Cytotoxicity against human NCI-H460 cells pretreated for 24 hrs under normoxic condition followed by compound washout measured after 72 hrs by MTT assay; type: cell-based; summary of the method: as §2

Row | SMILES | Ratio IC50 (NCI-H460 [1]) | remaining at 6 h, 5 µM [2] | remaining at 6 h, 5 µM [3] | Ratio IC50 (HT-29 [4]) | IC50 (HT-29 [5]) | IC50 (NCI-H460 [6]) | remaining at 48 h, 5 µM [7] | IC50 (HT-29 [8]) | IC50 (NCI-H460 [9])
1 | CCc1c2c(nc3ccc(OC(=O)N(C)CCN(C)C(=O)OCc4cnc([N+](=O)[O-])n4C)cc13)-c1cc3c(c(=O)n1C2)COC(=O)[C@]3(O)CC | 1.09 | 13% | 92% | >1.32 | > 100 µM | 7.56 µM | 99% | 75.9 µM | 8.27 µM
2 | CCc1c2c(nc3ccc(OCc4cnc([N+](=O)[O-])n4C)cc13)-c1cc3c(c(=O)n1C2)COC(=O)[C@]3(O)CC | 3.71 | 72% | 94% | 3.82 | 14.9 µM | 0.14 µM | 100% | 3.89 µM | 0.52 µM
3 | CCc1c2c(nc3ccc(O)cc13)-c1cc3c(c(=O)n1C2)COC(=O)[C@]3(O)CC [7-ETHYL-10-HYDROXYCAMPTOTHECIN] | 0.83 |  |  | 0.74 | 2.74 µM | 0.06 µM |  | 3.71 µM | 0.05 µM
4 | Cn1c(COP(=O)(NCCBr)NCCBr)cnc1[N+](=O)[O-] [EVOFOSFAMIDE] | 5.61 |  |  | >2.02 | > 100 µM | 9.08 µM |  | 49.5 µM | 51 µM
